Activity calls are given as the source filed them. The calls are words filed in the database; no cut-off is given here.
What was measured:
LNCaP C4-2 [1] = test: Down regulation of XIAP expression in human C4-2 cells by Western blot analysis; type: functional, cell-based
LNCaP C4-2 [2] = test: Down regulation of survivin expression in human C4-2 cells by Western blot analysis; type: functional, cell-based
PC-3 [3] = test: Down regulation of survivin expression in human PC3 cells by Western blot analysis; type: functional, cell-based
LNCaP C4-2 [4] = test: Cytotoxicity against human C4-2 cells assessed as reduction in cell viability measured after 72 hrs by methylene blue staining based assay; type: functional; conditions: LNCaP C4-2, 72 h
Summary of the method: (§1)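 Methylene blue survival assay. Prostate cancer cells in RPMI with 10% FBS were seeded at 2000–3500 cells/well and exposed to a concentration series for 72 h. Cells were then methanol-fixed, stained with 1% methylene blue in 10 mM borate for 1 h, washed, and the dye dissolved in ethanol/0.1 M HCl (1:1). OD650nm was read. IC50 came from fitted dose–response curves; three independent experiments.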

PC-3 [5] = test: Cytotoxicity against human PC3 cells assessed as reduction in cell viability measured after 72 hrs by methylene blue staining based assay; type: functional; conditions: PC-3, 72 h; summary of the method: as §1
Homo sapiens = species: Homo sapiens; test: Inhibition of p53-large T antigen (unknown origin) dimerization assessed as reduction in SEAP reporter expression measured after 24 hrs by mammalian two hybrid assay
Summary of the method: (§2)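 Mammalian two-hybrid assay in DU145 cells seeded at 1 × 10^5/well, cultured 24 h, then transfected with GAL4-DBD (pBIND) and VP16 (pACT) fusions plus pGSEAP reporter and a firefly luciferase plasmid. Survivin–survivin or p53–large T antigen pairs were used; vector served as control. Two days later, cells were treated for 24 h. SEAP was measured by chemiluminescence and normalized using luciferase for transfection efficiency.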

DU-145 = test: Effect on basal SEAP reporter activity in human DU145 cells measured after 24 hrs by mammalian two hybrid assay; type: ADME, cell-based; conditions: du-145, 24 h; summary of the method: as §2
LNCaP C4-2 [6] = test: Cytotoxicity against human C4-2 cells transfected with pcDNA3.1 assessed as reduction in cell viability measured after 72 hrs by methylene blue staining based assay; type: functional; conditions: LNCaP C4-2, 72 h; summary of the method: as §1
LNCaP C4-2 [7] = test: Cytotoxicity against human C4-2 cells transfected with HA-tagged survivin assessed as reduction in cell viability measured after 72 hrs by methylene blue staining based assay; type: functional; conditions: LNCaP C4-2, 72 h
PC-3 [8] = test: Down regulation of XIAP expression in human PC3 cells by Western blot analysis; type: functional, cell-based
LNCaP C4-2 [9] = test: Down regulation of CIAP1 expression in human C4-2 cells by Western blot analysis; type: functional, cell-based
PC-3 [10] = test: Down regulation of CIAP1 expression in human PC3 cells by Western blot analysis; type: functional, cell-based
LNCaP C4-2 [11] = test: Down regulation of CIAP2 expression in human C4-2 cells by Western blot analysis; type: functional, cell-based
PC-3 [12] = test: Down regulation of CIAP2 expression in human PC3 cells by Western blot analysis; type: functional, cell-based
[13] = molecular target: Baculoviral IAP repeat-containing protein 5 (Homo sapiens) (UniProt O15392); test: Inhibition of survivin homodimerization in human C4-2 cells assessed as increase in survivin degradation by measuring survivin half life at 10 uM incubated up to 6 hrs in presence of cycloheximide by Western blot analysis (reference value: 2.2 hrs); type: cell-based; conditions: LNCaP C4-2
Chain of Baculoviral IAP repeat-containing protein 5 (Homo sapiens) (O15392 whole entry): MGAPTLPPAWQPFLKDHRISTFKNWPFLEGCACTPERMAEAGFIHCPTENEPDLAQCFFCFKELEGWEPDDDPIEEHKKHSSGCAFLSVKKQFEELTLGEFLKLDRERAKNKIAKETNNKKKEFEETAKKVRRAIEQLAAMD
Summary of the method: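 C4-2 or PC-3 cells were pretreated with 10 μM cycloheximide for 1 h, then chased with or without 10 μM compound, or with DMSO, for 0–6 h. Remaining survivin was measured by Western blot with actin as loading control. Band densities were quantified from three independent experiments to derive half-life.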

[14] = molecular target: Baculoviral IAP repeat-containing protein 5 (Homo sapiens) (UniProt O15392); test: Inhibition of survivin homodimerization in human C4-2 cells assessed as increase in survivin degradation in presence of proteasome inhibitor MG132 by Western blot analysis; type: cell-based; conditions: LNCaP C4-2
Summary of the method: (§3)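 Cells were pretreated for 1 h with proteasome inhibitor MG132 or bortezomib before compound treatment. Survivin was then assessed by Western blot with actin loading control, quantified from three independent experiments.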

[15] = molecular target: Baculoviral IAP repeat-containing protein 5 (Homo sapiens) (UniProt O15392); test: Inhibition of survivin homodimerization in human C4-2 cells assessed as increase in survivin degradation in presence of proteasome inhibitor bortezomib by Western blot analysis; type: cell-based; conditions: LNCaP C4-2; summary of the method: as §3
LNCaP C4-2 [16] = test: Induction of apoptosis in human C4-2 cells assessed as increase in cleavage of caspase-3 by Western blot analysis; type: functional, cell-based
Summary of the method: (§4)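 C4-2 or PC-3 cells were treated at a range of concentrations, and cleaved caspase 3 was measured by Western blot. Quantification was from three independent experiments.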

PC-3 [17] = test: Induction of apoptosis in human PC3 cells assessed as increase in cleavage of caspase-3 by Western blot analysis; type: functional, cell-based; summary of the method: as §4
LNCaP C4-2 [18] = test: Induction of apoptosis in human C4-2 cells at 3 uM measured after 48 hrs by Annexin V-FITC/propidium iodide staining based flow cytometry relative to control; type: functional
Summary of the method: (§5)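 C4-2 or PC-3 cells were treated with 3 μM compound or DMSO for 48 h, harvested, washed, and stained with annexin V-FITC and propidium iodide. Apoptosis was analysed by flow cytometry with excitation at 488 […]; three independent experiments.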

PC-3 [19] = test: Induction of apoptosis in human PC3 cells at 3 uM measured after 48 hrs by Annexin V-FITC/propidium iodide staining based flow cytometry relative to control; type: functional; summary of the method: as §5
PC-3 [20] = test: Antitumor activity against human PC3 cells xenografted in NSG mouse assessed as suppression of tumor growth at 100 mg/kg, po administered via gavage every other day for 10 times and measured every 2 days during compound dosing; type: functional, organism-based
Summary of the method: (§6)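 PC-3 cells (3 × 10^6, in media) implanted in hind flanks of 6-week-old male NSG mice. Once tumors reached ~100 mm3, mice were randomized into two groups of 5. Vehicle (90% corn oil/10% DMSO) or 100 mg/kg was given by oral gavage every other day for ten doses. Body weight and tumor size were measured every 2 days. At sacrifice, tumors were excised for survivin Western blot and staining, and major organs were wet-weighed.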

[21] = Toxicity in NSG mouse xenografted in human PC3 cells assessed as effect on body weight at 100 mg/kg, po administered via gavage every other day for 10 times and measured every 2 days during compound dosing; type: organism-based, PC-3; conditions: in vivo, 48 h; summary of the method: as §6
[22] = Toxicity in NSG mouse xenografted in human PC3 cells assessed as effect on heart weight at 100 mg/kg, po administered via gavage every other day for 10 times and measured post last dose; type: organism-based, PC-3; conditions: in vivo; summary of the method: as §6
[23] = Toxicity in NSG mouse xenografted in human PC3 cells assessed as effect on liver weight at 100 mg/kg, po administered via gavage every other day for 10 times and measured post last dose; type: organism-based, PC-3; conditions: in vivo; summary of the method: as §6
[24] = Toxicity in NSG mouse xenografted in human PC3 cells assessed as effect on kidney weight at 100 mg/kg, po administered via gavage every other day for 10 times and measured post last dose; type: organism-based, PC-3; conditions: in vivo; summary of the method: as §6
[25] = Toxicity in NSG mouse xenografted in human PC3 cells assessed as effect on lung weight at 100 mg/kg, po administered via gavage every other day for 10 times and measured post last dose; type: organism-based, PC-3; conditions: in vivo; summary of the method: as §6
[26] = Toxicity in NSG mouse xenografted in human PC3 cells assessed as effect on stomach weight at 100 mg/kg, po administered via gavage every other day for 10 times and measured post last dose; type: organism-based, PC-3; conditions: in vivo; summary of the method: as §6
PC-3 [27] = test: Antitumor activity against human PC3 cells xenografted in NSG mouse assessed as reduction in tumor size at 100 mg/kg, po administered via gavage every other day for 10 times and measured post last dose; type: functional, organism-based; summary of the method: as §6
PC-3 [28] = test: Antitumor activity against human PC3 cells xenografted in NSG mouse assessed as change in tumor color at 100 mg/kg, po administered via gavage every other day for 10 times and measured post last dose; type: functional, organism-based; summary of the method: as §6
[29] = molecular target: Baculoviral IAP repeat-containing protein 5 (Homo sapiens) (UniProt O15392); test: In vivo inhibition of survivin in NSG mouse xenografted in human PC3 cells assessed as reduction in survivin expression at 100 mg/kg, po administered via gavage every other day for 10 times and measured post last dose by Western blot analysis; type: functional, organism-based; conditions: PC-3; summary of the method: as §6
[30] = molecular target: Baculoviral IAP repeat-containing protein 5 (Homo sapiens) (UniProt O15392); test: In vivo inhibition of survivin in NSG mouse xenografted in human PC3 cells assessed as reduction in survivin expression at 100 mg/kg, po administered via gavage every other day for 10 times and measured post last dose by immunofluorescence analysis; type: functional, organism-based; conditions: PC-3; summary of the method: as §6
[31] = Solubility of the compound in corn oil; type: physicochemical
[32] = molecular target: Baculoviral IAP repeat-containing protein 5 (Homo sapiens) (UniProt O15392); test: Inhibition of survivin homodimerization in human PC3 cells assessed as increase in survivin degradation by measuring survivin half life at 10 uM incubated up to 6 hrs in presence of cycloheximide by Western blot analysis (reference value: 2.3 hrs); conditions: PC-3
PC-3 [33] = test: Cytotoxicity against human PC3 cells assessed as reduction in cell viability by MTT assay; type: functional, cell-based

With `Fc1ccc(Nc2nc3ccccc3nc2Nc2ccc(F)cc2)cc1` the Activity (LNCaP C4-2 [1]) was “inactive”, the Activity (LNCaP C4-2 [2]) was “Active” and the Activity (PC-3 [3]) was “Active”. The IC50 (LNCaP C4-2 [4]) was 3.1 µM, the IC50 (PC-3 [5]) was 4.8 µM and the inhibition (Homo sapiens) was “inactive”. The Activity (DU-145) was “Non-Toxic”, the IC50 (LNCaP C4-2 [6]) was 2 µM and the IC50 (LNCaP C4-2 [7]) was 7 µM. The Activity (PC-3 [8]) was “inactive”, the Activity (LNCaP C4-2 [9]) was “inactive” and the Activity (PC-3 [10]) was “inactive”. For the same molecule, the Activity (LNCaP C4-2 [11]) was “inactive”, the Activity (PC-3 [12]) was “inactive” and the T1/2 [13] was 50 min. The inhibition [14] was “inactive”, the inhibition [15] was “inactive” and the Activity (LNCaP C4-2 [16]) was “Dose-dependent effect”. The Activity (PC-3 [17]) was “Dose-dependent effect”, the Activity (LNCaP C4-2 [18]) was 48% and the Activity (PC-3 [19]) was 39%. For the same molecule, the Activity (PC-3 [20]) was “Active”, the Activity [21] was “Non-Toxic” and the Activity [22] was “Non-Toxic”. The Activity [23] was “Non-Toxic”, the Activity [24] was “Non-Toxic” and the Activity [25] was “Non-Toxic”. The Activity [26] was “Non-Toxic”, the Activity (PC-3 [27]) was “Active” and the Activity (PC-3 [28]) was “Active”. For the same molecule, the inhibition [29] was “Active”, the inhibition [30] was “Active” and the solubility [31] was “Soluble”. It also gave a T1/2 [32] of 25 min.
Work on `O=C1N=c2ccc(Nc3nc4nonc4nc3N/N=C/c3ccccc3OCc3ccc(Cl)cc3Cl)cc2=N1` yielded an IC50 (PC-3 [33]) of 60.3 µM.
With `CC(C)(C)c1ccc(Nc2nc3ccccc3nc2Nc2ccc(C(C)(C)C)cc2)cc1` the IC50 (LNCaP C4-2 [4]) was 18.6 µM and the IC50 (PC-3 [5]) was 18.2 µM.
`Cc1cccc(Nc2nc3nonc3nc2N/N=C/c2ccc(-c3ccc(Cl)c([N+](=O)[O-])c3)o2)c1C` gave an IC50 (PC-3 [33]) of 7.2 µM.
Molecule `Cc1ccc(-c2ccc(/C=N/Nc3nc4nonc4nc3Nc3ccc(Br)cc3)o2)cc1Cl` has an IC50 (PC-3 [33]) of 3.3 µM.
With `Cc1cccc(Nc2nc3nonc3nc2N/N=C/c2cc3c(cc2[N+](=O)[O-])OCO3)c1C` the IC50 (PC-3 [33]) was 2.6 µM.
For `Cc1cccc(Nc2nc3nonc3nc2N/N=C/c2ccc(-c3cccc(C(=O)O)c3)o2)c1C`, the IC50 (LNCaP C4-2 [4]) was 9.1 µM and the IC50 (PC-3 [5]) was 8.1 µM.
With `CCOC(=O)c1ccc(Nc2nc3nonc3nc2N/N=C/c2c[nH]nc2-c2ccccc2)cc1` the IC50 (PC-3 [33]) was 3.5 µM.
Molecule `Cc1cccc(Nc2nc3ccccc3nc2Nc2cccc(C)c2C)c1C` has an IC50 (LNCaP C4-2 [4]) of 17.6 µM and an IC50 (PC-3 [5]) of 24.8 µM.
In the case of `O=C(Nc1nc2ccccc2nc1Nc1ccc(F)cc1)c1ccc2c(c1)OCO2`, the IC50 (LNCaP C4-2 [4]) is reported as 14.3 µM and the IC50 (PC-3 [5]) is reported as 20.7 µM.
`O=C(Nc1nc2ccccc2nc1Nc1ccc(F)cc1)c1ccccc1` gave an IC50 (LNCaP C4-2 [4]) of 12.7 µM and an IC50 (PC-3 [5]) of 19.7 µM.

From ChEMBL document CHEMBL4616665, “Synthesis and Identification of a Novel Lead Targeting Survivin Dimerization for Proteasome-Dependent Degradation” (J Med Chem, 2020)
